Compound activity as filed in PubChem.
Rows were chosen to be rich in hits. Some 1.5% of all compounds tested hit in one or more screens of this group.
APJ agonist = activates the human apelin receptor APJ. P35414. CHO-K1 APJ PathHunter beta-arrestin, luminescence; 0% DMSO wells, 100% apelin. activation, % at 20 µM. 330,000 compounds, 0.11% hits;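 active means activation more than six SD over the plate average, tested at 20 µM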;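 further: 0% = DMSO alone and 100% = apelin-13 at 10 nM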
Target sequence (P35414 whole entry, looked up): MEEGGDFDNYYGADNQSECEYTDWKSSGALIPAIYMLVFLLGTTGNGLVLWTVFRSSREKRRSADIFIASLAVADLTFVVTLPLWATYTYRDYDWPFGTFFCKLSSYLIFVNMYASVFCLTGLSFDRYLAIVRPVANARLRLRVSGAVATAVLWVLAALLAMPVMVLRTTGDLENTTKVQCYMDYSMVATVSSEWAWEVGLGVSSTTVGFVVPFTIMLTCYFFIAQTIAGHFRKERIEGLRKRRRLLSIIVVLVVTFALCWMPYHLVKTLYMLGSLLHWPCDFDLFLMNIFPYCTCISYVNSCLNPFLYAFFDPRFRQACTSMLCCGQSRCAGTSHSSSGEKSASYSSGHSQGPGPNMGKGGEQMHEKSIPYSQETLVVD
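Assay system: CHO-K1 cells stably expressing ProLink-tagged human APJ and arrestin–beta-gal acceptor. Compound dosing: 20 µM single point, 1% DMSO. Times: 16-18 h seeding, 90 min dark compound exposure, 60 min detection. Detection: beta-gal luminescence. Evaluation: APJ–arrestin association signal. Controls: negative DMSO alone, positive Apelin-13 at 10 nM.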
CCR6 antagonist = CCR6 (human) receptor antagonism | 340,000 compounds, 0.49% hits | AID 493098 | CHO-K1 CCR6 PathHunter beta-arrestin, luminescence, CCL20-stimulated | P51684 | inhibition, % at 20 µM;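 active means compounds whose inhibition of the agonist-driven luminescence signal at 20 µM reaches about 50%, limit read from the data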;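 further: cells stimulated with CCL20 at 14 nM final; plate controls were DMSO with CCL20 for no effect and DMSO without agonist for full effect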
EBI2 block = EBI2 (human) antagonism. P32249. EBI2 beta-arrestin recruitment, luminescence, 7a,25-OHC stimulated. inhibition, % at 5 µM. 360,000 compounds, 0.81% hits; in the data active means inhibition above about 38%;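 further: enzyme fragment complementation signal reports receptor beta-arrestin coupling in cells; 0% = agonist plus DMSO wells and 100% = wells without agonist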
CXCR6 block = blocks human CXCR6 beta-arrestin recruitment; CHO-K1 PathHunter CXCR6 beta-arrestin, luminescence; 360,000 compounds, 0.36% hits; O00574; inhibition, % at 20 µM; in the data active means inhibition above about 34%, passing the limit was not always enough;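 further: antagonist mode with CXCL16 agonist at 10 nM final; 0% = 10 nM CXCL16 with DMSO and 100% = unstimulated wells without agonist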
APJ antagonist = APJ receptor antagonism; inhibition, % at 20 µM; CHO-K1 APJ beta-arrestin complementation, luminescence; P35414; 330,000 compounds, 0.32% hits; AID 2521;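 active means inhibition above about 40% at 20 µM, limit read from the data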;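 further: cells challenged with 10 nM apelin-13 agonist together with compound; plate controls were apelin-13 plus DMSO wells for no effect and DMSO wells lacking apelin-13 for full effect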
EBI2 conf = EBI2 (human) antagonism, single concentration confirmation. shares compounds with EBI2 block. AID 651997. inhibition, % at 5 µM. 2,400 compounds, 29% hits. EBI2 beta-arrestin luminescence, 7a,25-OHC antagonism;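 active means inhibition of at least 50%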
EBI2 agonist = EBI2 agonism counter-screen; shares compounds with EBI2 block; EBI2-expressing cells, agonist mode, luminescence, 60 min; 0% vehicle, 100% 7α,25-dihydroxycholesterol control; activation, % at 5 µM; 2,400 tested, under 10 active;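 active means activation of at least 50%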
bGal counter = counter-screen for EBI2 antagonists: E. coli beta-galactosidase inhibition | shares compounds with EBI2 block | purified beta-galactosidase, luminescent Galacton Star, 15 min | inhibition, % at 5 µM | 2,400 compounds, 1% hits | AID 652176;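 active means replicate-average signal at least 3 plate SD below neutral wells, shown as high inhibition, flagging enzyme-inhibiting false positives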;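 further: 0% = DMSO wells with enzyme and 100% = wells lacking enzyme; higher means stronger loss of beta-gal luminescence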
* marks the source's active call; other numbers are inactive results; x = not tested or not shown.

SMILES	APJ agonist	CCR6 antagonist	EBI2 block	CXCR6 block	APJ antagonist	EBI2 conf	EBI2 agonist	bGal counter
COc1ccc(C(c2nnnn2C2CCCCC2)N2CCN(C/C=C/c3ccccc3)CC2)cc1 (stereo unspecified)	x	x	60.1*	17.2	x	43.7	0.0	5.0
COCc1cc(C)nc(OCC(=O)N/N=C/c2ccc(O)cc2)c1C#N	-2.3	8.3	62.6*	6.7	1.2	41.2	1.5	6.2
O=C(c1cc2ccccc2o1)N1CCN(c2ccccc2Cl)CC1	0.8	10.2	86.1*	-3.8	13.2	67.3*	-0.5	-13.0
C=CCn1c(SCC(=O)NNC(=O)Nc2cccc(Cl)c2)nnc1-c1ccccc1	-2.4	15.2	60.5*	7.1	4.4	11.5	-0.9	-10.2
COC(=O)[C@@]12C[C@@H](CC(=O)NCc3ccc(OC)c(OC)c3)C(=O)N(Cc3ccccc3)C1=CCC(C)(C)C2	x	x	-3.3	x	x	x	x	x
CC(=O)Nc1cc(-c2ccc(N)cc2)cn2c(-c3cccc(C(F)(F)F)c3)cnc12	x	x	9.0	-3.2	x	x	x	x
O=C(Nc1ccc2c(c1)OCO2)N1CCN(c2ccccc2Cl)CC1	-6.5	6.0	50.4*	3.6	13.0	37.3	-0.7	3.4
Cc1cc(Cl)ccc1OCC(=O)N1CCN(c2ncccn2)CC1	-2.5	6.6	55.8*	9.8	7.2	36.2	-0.4	-18.0
CCCCCN(C(=O)CCC(=O)OC(C)C(=O)Nc1cccc(C#N)c1)c1c(N)n(CCCC)c(=O)[nH]c1=O (stereo unspecified)	-5.1	5.9	-2.5	3.8	4.2	x	x	x
Cc1cccc(C)c1NC(=O)CN(C)C(=O)C1=COCCO1	-3.9	0.5	-1.2	0.7	-4.5	x	x	x
COc1ccccc1NS(=O)(=O)c1cc(NC(=O)Cc2n[nH]c(=O)c3ccccc23)ccc1Cl	1.3	11.1	9.5	-9.7	11.5	x	x	x
CSc1ccc(CN(C)CC(=O)NC(=O)NCCC2=CCCCC2)cc1	-4.5	18.0	1.4	4.2	7.6	x	x	x
COc1cccc(NC(=O)NC2(C(=O)N3CCN(C)CC3)CCCCC2)c1	-0.7	9.8	-3.5	0.2	9.8	x	x	x
O=C(/C=C/c1ccc(Cl)cc1Cl)c1nc2ccccc2[nH]1	-1.2	18.2	44.2*	3.2	14.5	15.5	1.2	1.4
O=C(/C=C/c1ccc(OCCCF)cc1)N1CCN(Cc2ccccc2)CC1	-2.4	8.6	87.9*	-6.3	-2.0	50.5*	-0.9	-10.8
CNc1ccccc1C(C)(C)c1cn(-c2ccc([N+](=O)[O-])cc2)nn1	-3.8	13.2	5.1	-8.5	3.9	x	x	x
O=C1NC(Cc2ccccc2)c2nc3cc(Cl)ccc3c(=O)n2-c2cc(Cl)ccc21 (stereo unspecified)	-2.8	x	x	x	1.2	x	x	x
Cn1cc(-c2cc(C(=O)O)on2)cn1	-3.8	-3.0	1.3	-2.6	18.6	x	x	x
Cc1cccc(Oc2ncc(-c3ccc(Cl)cc3)cn2)c1C	1.3	6.8	51.9*	1.3	12.2	27.2	0.1	2.3
COc1ccc(C(c2nnnn2C(C)(C)C)N2CCN(C/C=C/c3ccccc3)CC2)cc1 (stereo unspecified)	x	x	36.8	12.4	x	x	x	x
CCOc1ccc(NC(=S)NN(C)C(=S)Nc2ccc(OCC)cc2)cc1	4.2	7.4	78.3*	-5.1	-20.7	38.3	-0.3	-15.1
Cc1ccc(C(C)C)c(OCC(=O)N2CCN(c3ncccn3)CC2)c1	0.2	-0.6	48.4*	4.1	-0.1	44.0	-0.2	0.0
S=C1NC[C@H](CC2CCCCC2)N1CCc1cccc2ccccc12	-7.6	20.6	51.4*	-2.0	4.9	19.6	1.0	7.6
COc1ccc(CCNc2cc(-c3ccccc3)nc3ncnn23)cc1	-2.0	15.0	45.0*	-3.3	4.7	20.2	-0.2	5.6
CCOc1ccc(NC(=S)Nc2ccccc2C2(C)CC2)cc1	-1.5	21.8	59.5*	0.8	7.2	20.1	1.5	3.7
